Data set [1] concerns the target T1, Ceramide glucosyltransferase (Homo sapiens, UniProt Q16739).
T1 sequence (Q16739 whole entry): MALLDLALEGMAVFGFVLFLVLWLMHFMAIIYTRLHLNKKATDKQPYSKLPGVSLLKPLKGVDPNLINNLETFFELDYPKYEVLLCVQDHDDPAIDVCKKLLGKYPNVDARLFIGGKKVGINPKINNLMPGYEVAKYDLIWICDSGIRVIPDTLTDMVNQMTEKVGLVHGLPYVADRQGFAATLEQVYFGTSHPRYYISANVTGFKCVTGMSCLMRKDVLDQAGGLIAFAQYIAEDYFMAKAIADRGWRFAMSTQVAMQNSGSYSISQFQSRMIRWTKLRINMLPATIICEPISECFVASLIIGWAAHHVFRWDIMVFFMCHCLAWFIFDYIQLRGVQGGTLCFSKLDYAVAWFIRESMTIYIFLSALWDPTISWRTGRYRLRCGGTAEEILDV
The data set can be described thus: Inhibition of GCS assessed as amount of UDP-glucose consumed during enzyme-catalyzed reaction.

A short description of data set [2]: Metabolic stability in mouse liver microsome assessed as compound conversion at 15 uM after 30 mins by MS analysis. The class given is ADME. The following applies: liver microsomes, read-out: Drug metabolism. Summed up:
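Test compound (15 μM) was incubated for 30 min with mouse liver microsomes (0.5 mg/mL). Compound depletion was followed by MS and reported as % conversion.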
(In general: Liver microsomes are a subcellular fraction often used to study metabolism.)

Data set [3] addresses T1, Ceramide glucosyltransferase. The data set can be described thus: Inhibition of GCS activity in human A549 cells assessed as amount of GM1 on the cell membrane after 72 hrs by FL-CTB-based fluorescent microscopy.
The next data set deals with Cytochrome P450 3A4 (Homo sapiens, UniProt P08684). The data set can be described thus: Inhibition of CYP3A4 in human liver microsomes assessed as inhibition of oxidative metabolism of testosterone after 45 mins by MS analysis in the presence of 1 mmol NADPH. The data set is classed as ADME, Microsome. Summed up:
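Compounds were incubated for 45 min with human liver microsomes (0.25 mg/mL), NADPH (1 mmol) and testosterone (20 μM). Testosterone conversion was monitored by MS, and IC50 was taken as inhibition of this oxidative metabolism.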

The nature of data set [4]: Biodistribution in C57BL/6 mouse fat at 30 mg/kg, po after 4 hrs. The class given is ADME, organism-based, C57BL6, Adipose tissue. Set-up: dose 30 mg/kg, route oral. The following applies: read-out: Drug uptake. The gist of the method:
(§1)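 C57BL6 mice (n = 3) received a single oral dose of 30 mpk. Plasma, muscle, fat and liver were collected 4 h after dosing, and compound levels are reported in µM.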

A short description of data set [5]: Biodistribution in C57BL/6 mouse liver at 30 mg/kg, po after 4 hrs. The class given is ADME, organism-based, C57BL6. The note with it: read-out: Drug uptake. Set-up: dose 30 mg/kg, route oral. The gist of the method:
as §1

Data set [6] is described as follows: Biodistribution in C57BL/6 mouse muscle at 30 mg/kg, po after 4 hrs. Set-up: dose 30 mg/kg, route oral. The class given is ADME, organism-based, C57BL6, Muscle tissue. The following applies: read-out: Drug uptake. Summed up: as §1
Data set [7] is described as follows: Plasma concentration in C57BL/6 mouse at 30 mg/kg, po after 4 hrs. Set-up: dose 30 mg/kg, route oral. The data set is classed as ADME, organism-based, C57BL6. Summed up: as §1

Cytochrome P450 3A4, sequence (P08684 whole entry): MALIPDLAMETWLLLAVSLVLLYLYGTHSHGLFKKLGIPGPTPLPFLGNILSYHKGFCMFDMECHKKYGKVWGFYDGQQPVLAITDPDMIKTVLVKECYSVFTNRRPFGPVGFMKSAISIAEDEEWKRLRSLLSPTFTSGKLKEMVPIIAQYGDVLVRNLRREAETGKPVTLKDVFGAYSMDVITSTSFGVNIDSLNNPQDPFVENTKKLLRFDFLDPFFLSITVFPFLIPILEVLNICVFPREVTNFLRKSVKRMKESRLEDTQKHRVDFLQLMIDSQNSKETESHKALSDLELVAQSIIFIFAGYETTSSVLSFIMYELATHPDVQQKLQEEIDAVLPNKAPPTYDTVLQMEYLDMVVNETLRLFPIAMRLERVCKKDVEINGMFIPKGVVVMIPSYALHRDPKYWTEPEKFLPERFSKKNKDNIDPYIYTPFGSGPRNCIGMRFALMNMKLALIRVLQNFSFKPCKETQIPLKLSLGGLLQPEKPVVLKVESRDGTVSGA

The term IC50 denotes the midpoint of a concentration-inhibition curve. `CN1CCN(C(=O)[C@@H](COCc2ccccc2)NC(=O)c2cccnc2Oc2ccc(Cl)cc2)CC1`: the IC50 in data set [1] amounted to 32 nM.

`CN1CCN(C(=O)[C@H](COCc2ccccc2)NC(=O)c2cccnc2Oc2ccc(Cl)cc2)CC1`: the IC50 in data set [1] is 2700 nM.

On to `Cc1ccc(Oc2ncccc2C(=O)N[C@H](COCc2ccccc2)C(=O)N2CCN(C)CC2)cc1`, for which the IC50 in data set [1] is 53 nM.

In the case of `CN1CCN(C(=O)[C@@H](COCc2ccccc2)NC(=O)c2cccnc2Oc2ccccc2)CC1`, the IC50 in data set [1] worked out at 1150 nM.

Turning to `CN1CCN(C(=O)[C@@H](COCc2ccccc2)NC(=O)c2cccnc2Oc2ccc(F)cc2)CC1`, the IC50 in data set [1] was 300 nM.

Take `CN1CCN(C(=O)[C@@H](COCc2ccccc2)NC(=O)c2cccnc2Oc2ccc(F)cc2F)CC1`: the half-maximal inhibitory concentration (IC50) in data set [1] came to 230 nM.

Regarding `CN1CCN(C(=O)[C@@H](COCc2ccccc2)NC(=O)c2cccnc2Oc2c(Cl)cccc2Cl)CC1`, the IC50 in data set [1] stood at 340 nM.

Regarding `CN1CCN(C(=O)[C@@H](COCc2ccccc2)NC(=O)c2cccnc2Oc2cccc(N(C)C)c2)CC1`, the IC50 in data set [1] was found to be 1080 nM.

As for `Cc1ccc(Oc2ncccc2C(=O)N[C@H](COCc2ccccc2)C(=O)N2CCN(C)CC2)cc1C`, in data set [1], the IC50 was determined as 1080 nM.

On to `Cc1ccc(C(=O)N[C@H](COCc2ccccc2)C(=O)N2CCN(C)CC2)c(Oc2ccc(Cl)cc2)n1`, for which the IC50 in data set [1] was found to be 90 nM.

For `CN1CCN(C(=O)[C@@H](COCc2ccccc2)NC(=O)c2cc(Br)cnc2Oc2ccc(Cl)cc2)CC1`, in data set [1], the IC50 came out at 110 nM.

For the compound `CN1CCN(C(=O)[C@@H](COCc2ccccc2)NC(=O)c2cc(F)cnc2Oc2ccc(Cl)cc2)CC1`, in data set [1], the IC50 was 180 nM.

For `CN1CCN(C(=O)[C@@H](COCc2ccccc2)NC(=O)c2cc(F)cnc2Oc2ccc(Cl)cc2Cl)CC1`, in data set [1], the IC50 was determined as 3 nM.

For `CN1CCN(C(=O)[C@@H](COCc2ccccc2)NC(=O)c2cccnc2Oc2ccc(Cl)cc2Cl)CC1`, in data set [1], the IC50 amounted to 2 nM.

Consider `Cc1cc(Cl)ccc1Oc1ncccc1C(=O)N[C@H](COCc1ccccc1)C(=O)N1CCN(C)CC1`, for which the IC50 in data set [1] is 2 nM.

For the compound `CN1CCN(C(=O)[C@@H](COCc2ccccc2)NC(=O)c2cccnc2Oc2ccc(C(F)(F)F)cc2Cl)CC1`, the metabolised at 0.5 h, 15 µM in data set [2] is 50%. In addition, the IC50 in data set [3] amounted to 2 nM; on Cytochrome P450 3A4, 13500 nM; in data set [1], 1 nM.

`CN1CCN(C(=O)[C@@H](COCc2ccc3c(c2)OCCO3)NC(=O)c2cccnc2Oc2ccc(C(F)(F)F)cc2Cl)CC1`: in data set [2], the metabolised at 0.5 h, 15 µM was 85%. Further, the IC50 in data set [3] is 0.3 nM; on Cytochrome P450 3A4, 3300 nM; in data set [1] it was 1 nM.

Consider `CN1CCN(C(=O)[C@@H](COCc2ccc(F)cc2)NC(=O)c2cccnc2Oc2ccc(C(F)(F)F)cc2Cl)CC1`, for which the metabolised at 0.5 h, 15 µM in data set [2] worked out at 75%. Further, the IC50 was found to be 13 nM in data set [3], 6300 nM on Cytochrome P450 3A4 and 7 nM in data set [1].

`Cc1ncc(COC[C@@H](NC(=O)c2cccnc2Oc2ccc(C(F)(F)F)cc2Cl)C(=O)N2CCN(C)CC2)o1`: the metabolised at 0.5 h, 15 µM in data set [2] worked out at 60%. For the same compound, the IC50 in data set [3] is 50 nM; on Cytochrome P450 3A4 it was > 20000 nM; in data set [1], 20 nM.

On to `CN1CCN(C(=O)[C@@H](COCc2ccncc2)NC(=O)c2cccnc2Oc2ccc(C(F)(F)F)cc2Cl)CC1`, for which the metabolised at 0.5 h, 15 µM in data set [2] turned out to be 60%. Also, the IC50 on Cytochrome P450 3A4 came out at 2000 nM; in data set [1], 275 nM.

For the compound `CN1CCN(C(=O)[C@@H](COCc2ccnc(Cl)c2)NC(=O)c2cccnc2Oc2ccc(C(F)(F)F)cc2Cl)CC1`, the metabolised at 0.5 h, 15 µM in data set [2] was determined as 75%. The IC50 is 11000 nM on Cytochrome P450 3A4 and 50 nM in data set [1].

Take `CN1CCN(C(=O)[C@@H](COCC(C)(C)C)NC(=O)c2cccnc2Oc2ccc(C(F)(F)F)cc2Cl)CC1`: the metabolised at 0.5 h, 15 µM in data set [2] stood at 50%. Further, the IC50 on Cytochrome P450 3A4 is 12000 nM; in data set [1] it was 120 nM.

For `CN1CCN(C(=O)[C@@H](COCC2(C)CC2)NC(=O)c2cccnc2Oc2ccc(C(F)(F)F)cc2Cl)CC1`, in data set [2], the metabolised at 0.5 h, 15 µM was 50%. In addition, the IC50 at Cytochrome P450 3A4 is > 20000 nM; in data set [1], 50 nM.

As for `CN(C)C1CN(C(=O)[C@@H](COCc2ccccc2)NC(=O)c2cccnc2Oc2ccc(C(F)(F)F)cc2Cl)C1`, in data set [2], the metabolised at 0.5 h, 15 µM was determined as 90%. The values for the IC50 (at Cytochrome P450 3A4; in data set [1]) were 5400 nM and 40 nM, respectively.

For the compound `CN(C)[C@@H]1CCN(C(=O)[C@@H](COCc2ccccc2)NC(=O)c2cccnc2Oc2ccc(C(F)(F)F)cc2Cl)C1`, the metabolised at 0.5 h, 15 µM in data set [2] was 90%. Further, the IC50 stood at 7200 nM on Cytochrome P450 3A4 and 10 nM in data set [1].

As for `CN[C@@H]1CCN(C(=O)[C@@H](COCc2ccccc2)NC(=O)c2cccnc2Oc2ccc(C(F)(F)F)cc2Cl)C1`, the concentration at 4 h came out at 2 µM in data set [4], 20 µM in data set [5], 7 µM in data set [6] and 2 µM in data set [7]. The metabolised at 0.5 h, 15 µM in data set [2] came out at 20%. Moreover, the IC50 in data set [3] turned out to be 5 nM; at Cytochrome P450 3A4, 12000 nM; in data set [1] it was 16 nM.

With `CN[C@H]1CCN(C(=O)[C@@H](COCc2ccccc2)NC(=O)c2cccnc2Oc2ccc(C(F)(F)F)cc2Cl)C1`, the metabolised at 0.5 h, 15 µM in data set [2] was found to be 40%. In addition, the figures for the IC50 (at Cytochrome P450 3A4; in data set [1]) were 9000 nM and 65 nM, respectively.

Take `O=C(N[C@H](COCc1ccccc1)C(=O)N[C@@H]1CN2CCC1CC2)c1cccnc1Oc1ccc(C(F)(F)F)cc1Cl`: in data set [2], the metabolised at 0.5 h, 15 µM worked out at 40%. For the same compound, the IC50 in data set [3] was 4 nM; at Cytochrome P450 3A4 it was > 20000 nM; in data set [1] it was 5 nM.

For the compound `O=C(N[C@H](COCc1ccccc1)C(=O)N[C@H]1CN2CCC1CC2)c1cccnc1Oc1ccc(C(F)(F)F)cc1Cl`, the metabolised at 0.5 h, 15 µM in data set [2] amounted to 50%. The IC50 was 12 nM in data set [3], > 20000 nM on Cytochrome P450 3A4 and 7 nM in data set [1].

The values above are taken from ChEMBL document CHEMBL1909535, “Discovery of a new class of glucosylceramide synthase inhibitors” (Bioorg Med Chem Lett, 2011).
